Results taken from ChEMBL document CHEMBL1140038, “Synthesis and evaluation of indolinyl- and indolylphenylacetylenes as PET imaging agents for beta-amyloid plaques” (Bioorg Med Chem Lett, 2008).
Calls of active or inactive are those of the source. The calls are words filed in the database; no cut-off is given here.

How the values were obtained:
[1] = Drug level in mouse brain after 2 mins; assay type: ADME, tissue-based; details: read-out: Drug uptake
Method in brief: (§1)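 [18F]-labelled ligands, HPLC-purified to >97% radiochemical purity, given by injection to normal mice. Brain radioactivity measured at 2 min, 2 h and 3 h after injection. Expressed as % injected dose per gram of tissue.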

[2] = Partition coefficient, log P of the compound; assay type: physicochemical; details: octanol/water
Method in brief: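 Partition coefficient measured for the HPLC-purified [18F]-radiolabelled ligands at pH 7.4. Reported as log P.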

[3] = Drug level in mouse brain after 3 hrs; assay type: ADME, tissue-based; details: read-out: Drug uptake; method in brief: as §1
[4] = molecular target: T1, Amyloid-beta precursor protein (Homo sapiens, UniProt P05067); test: Displacement of [125I]IMPY from beta-amyloid plaques in AD patient brain
Method in brief: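 Competition binding against the radioligand [125I]IMPY (6-iodo-2-(4'-dimethylamino-)phenylimidazo[1,2-a]pyridine). Tissue: homogenates of postmortem AD brain. Reported as Ki.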

[5] = molecular target: T1, Amyloid-beta precursor protein; test: Binding affinity to beta-amyloid in gray matter of AD patent brain; assay type: tissue-based; details: tested as the 18F-labelled form
[6] = Drug level in mouse brain after 2 hrs; assay type: ADME, tissue-based; details: read-out: Drug uptake; method in brief: as §1

T1 sequence (P05067 whole entry): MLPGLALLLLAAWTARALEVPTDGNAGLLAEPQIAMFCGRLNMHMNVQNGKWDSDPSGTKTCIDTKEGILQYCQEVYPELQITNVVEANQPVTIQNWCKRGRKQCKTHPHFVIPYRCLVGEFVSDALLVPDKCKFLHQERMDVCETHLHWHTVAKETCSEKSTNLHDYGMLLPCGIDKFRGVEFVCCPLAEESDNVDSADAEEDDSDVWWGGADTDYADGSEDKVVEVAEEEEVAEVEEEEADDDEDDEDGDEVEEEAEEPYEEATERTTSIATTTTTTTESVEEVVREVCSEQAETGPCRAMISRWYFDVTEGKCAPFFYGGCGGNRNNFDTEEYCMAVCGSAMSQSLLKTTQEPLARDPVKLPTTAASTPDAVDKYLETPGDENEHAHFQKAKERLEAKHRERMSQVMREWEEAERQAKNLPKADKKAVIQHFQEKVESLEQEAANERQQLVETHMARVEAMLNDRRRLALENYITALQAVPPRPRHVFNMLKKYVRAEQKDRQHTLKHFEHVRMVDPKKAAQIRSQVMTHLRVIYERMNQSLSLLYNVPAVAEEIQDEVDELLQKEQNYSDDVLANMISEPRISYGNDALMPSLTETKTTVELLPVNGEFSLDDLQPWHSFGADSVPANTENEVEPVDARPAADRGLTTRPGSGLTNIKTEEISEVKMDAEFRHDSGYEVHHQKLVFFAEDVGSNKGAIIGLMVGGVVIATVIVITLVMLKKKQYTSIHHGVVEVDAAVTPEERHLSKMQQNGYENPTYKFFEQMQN

tissue uptake at 2 min [1] [%ID/g]	logP [2]	tissue uptake at 3 h [3] [%ID/g]	Ki [4] [nM]	Activity [5]	tissue uptake at 2 h [6] [%ID/g]	SMILES
2.43	2.56	2.1	–	–	–	[18F]CCOCCOCCOc1ccc(C#Cc2ccc3[nH]ccc3c2)cc1
–	–	–	1.5	Active	–	FCCOCCOCCOc1ccc(C#Cc2ccc3[nH]ccc3c2)cc1
4.5	2.95	–	–	–	1.71	[18F]CCOCCOCCOc1ccc(C#Cc2ccc3c(c2)CCN3)cc1
–	–	–	4	Active	–	FCCOCCOCCOc1ccc(C#Cc2ccc3c(c2)CCN3)cc1
